As usually defined, the IC50 is the concentration needed to halve the response being measured. Low values mean higher potency, high ones lower potency. What is called ΔTm is the change in melting temperature against a reference sample.

Some results are limits rather than exact numbers.

One assay deals with PC-3. As to the kind of experiment: Cytotoxicity towards human prostate cancer PC 3 cell line was determined. Format: functional, cell-based. In short, it runs like this:
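PC 3 cells kept in RPMI 1640 with 10% FCS were seeded at 3 × 10⁴ cells/well. After 3 days they were serum-starved for 24 h, then stimulated with 10 ng/mL EGF plus transferrin 50 ng/mL and selenium 50 pg/mL, with compounds added. Growth was read by MTT colorimetry after a further 72 h.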

Assay [1] concerns Nucleic Acid. As to the kind of experiment: Relative DNA binding affinity was determined as difference in melting temperature (delta Tm) with the polynucleotide Poly (dAT)2 complex and alone Poly (dAT)2. Format: nucleic-acid assay.
For assay [2], the system named is Nucleic Acid. As to the kind of experiment: Apparent binding constant with polynucleotide Poly (dAT)2 complex measured by fluorescence assay. Type of assay: nucleic-acid assay. Particulars: in the assay text read “calf thymus DNA” for “polynucleotide Poly (dAT)2 complex”. In short, it runs like this: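 Ethidium displacement by fluorescence: excitation 515 nm, emission read over 550-700 nm, [ethidium]/[DNA] molar ratio 12.6:10, drug 0.01-100 µM in BPE buffer pH 7.1. C50 for ethidium displacement taken from a fitted curve; Kapp = (1.26 µM/C50) × K_ethidium, with K_ethidium = 10⁷ M^-1.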

Assay [3] concerns Nucleic Acid. As to the kind of experiment: Apparent binding constant with calf thymus DNA measured by fluorescence assay.

`COc1cc2nc3c(c4c2c(c1OC)N(C(=O)CN1CCN(C)CC1)CC4)Cc1cc(OCCN)ccc1-3`: in the assay with PC-3, the IC50 is greater than 1000 nM. Moreover, the ΔTm in the assay on Nucleic Acid [1] was 19.6 °C. In the assay with Nucleic Acid [2], the K app is 503000 M⁻¹.
Taken in the same sequence, the figures for `COc1cc2nc3c(c4c2c(c1OC)NCC4)CCc1cc(O)ccc1-3` were greater than 1000 nM, 1.1 °C and 1600 M⁻¹.
Taken in the same sequence, the figures for `COc1cc2nc3c(c4c2c(c1OC)N(C(C)=O)CC4)Cc1cc(OCCN)ccc1-3` were greater than 1000 nM, 7 °C and 990000 M⁻¹.
For the molecule `COc1cc2nc3c(c4c2c(c1OC)NCC4)Cc1cc(O)ccc1-3`, the IC50 with PC-3 is greater than 1000 nM. Besides, the K app in the assay on Nucleic Acid [3] came to 672000 M⁻¹. For the same molecule, the ΔTm in the assay on Nucleic Acid [1] was 4 °C.
`COc1cc2nc3c(c4c2c(c1OC)N(C(=O)CN1CCN(C)CC1)CC4)Cc1cc(OCCCN2CCN(C)CC2)ccc1-3`: in the assay with PC-3, the half-inhibitory concentration (IC50) was greater than 1000 nM. In addition, the ΔTm in the assay with Nucleic Acid [1] is 32.5 °C. Besides, the K app with Nucleic Acid [2] is 3.04e+06 M⁻¹.
Taken in the same sequence, the figures for `COc1cc2nc3c(c4c2c(c1OC)NCC4)Cc1cc(OCCN)ccc1-3` were greater than 1000 nM, 14.8 °C and 5.14e+06 M⁻¹.
Taken in the same sequence, the figures for `COc1cc2nc3c(c4c2c(c1OC)N(C(C)=O)CC4)Cc1cc(OCCCN2CCN(C)CC2)ccc1-3` were greater than 1000 nM, 3.8 °C and 3.58e+06 M⁻¹.
As for `COc1cc2nc3c(c4c2c(c1OC)N(C(C)=O)CC4)Cc1cc(OCCCN)ccc1-3`, the half-maximal inhibitory concentration (IC50) in the assay on PC-3 was greater than 1000 nM. In addition, the K app in the assay with Nucleic Acid [3] turned out to be 293000 M⁻¹. Moreover, the ΔTm in the assay with Nucleic Acid [1] was 6 °C.
In the assay on PC-3, `COc1cc2nc3c(c4c2c(c1OC)N(C(C)=O)CC4)Cc1cc(O)ccc1-3` returned an IC50 greater than 1000 nM. For the same molecule, the thermal shift (ΔTm) in the assay with Nucleic Acid [1] worked out at 3.1 °C. Further, the K app with Nucleic Acid [2] is 677000 M⁻¹.
In the assay with PC-3, `COc1cc2nc3c(c4c2c(c1OC)NCC4)Cc1ccccc1-3` showed an IC50 greater than 1000 nM. Further, the thermal shift (ΔTm) with Nucleic Acid [1] turned out to be 0 °C. For the same molecule, in the assay with Nucleic Acid [2], the K app was found to be 3100 M⁻¹.
In the case of `COc1cc2nc3c(c4c2c(c1OC)N(C(=O)CN1CCN(C)CC1)CC4)Cc1cc(OCCCN)ccc1-3`, in the assay with PC-3, the IC50 was greater than 1000 nM. In the assay on Nucleic Acid [3], the K app stood at 2.78e+06 M⁻¹. Also, the ΔTm in the assay on Nucleic Acid [1] was 22.5 °C.
Molecule `COc1cc2nc3c(c4c2c(c1OC)NCC4)Cc1cc(OCCCN2CCN(C)CC2)ccc1-3` yielded an IC50 with PC-3 of 6.5 nM. Also, in the assay on Nucleic Acid [1], the ΔTm turned out to be 10 °C. The K app in the assay on Nucleic Acid [2] was determined as 301000 M⁻¹.
In the case of `COc1cc2nc3c(c4c2c(c1OC)N(C(C)=O)CC4)Cc1ccccc1-3`, the IC50 with PC-3 was greater than 1000 nM.
As for `COc1ccc2c(c1)Cc1c-2nc2cc(OC)c(OC)c3c2c1CCN3C(C)=O`, in the assay on PC-3, the IC50 is greater than 1000 nM.
The molecule `COc1ccc2c(c1)Cc1c-2nc2cc(OC)c(OC)c3c2c1CCN3` had an IC50 with PC-3 greater than 1000 nM. Further, the thermal shift (ΔTm) with Nucleic Acid [1] came to 0 °C. The K app in the assay with Nucleic Acid [2] worked out at 1700 M⁻¹.
Taken in the same sequence, the figures for `COc1cc2nc3c(c4c2c(c1OC)NCC4)Cc1cc(OCCCN)ccc1-3` were greater than 1000 nM, 15.8 °C and 6.13e+06 M⁻¹.

Values taken from ChEMBL document CHEMBL1148358, “DNA binding to guide the development of tetrahydroindeno[1,2-b]pyrido[4,3,2-de]quinoline derivatives as cytotoxic agents” (J Med Chem, 2004).
